Assay [1] can be described thus: OD615 S. cerevisiae growth inhibition, permissive medium, pilot counter-assay, permissive growth control for S. cerevisiae lifespan shortening project (AID 705;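 active = growth inhibition above 25% in both replicates, a cutoff set 3 SD above the mean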). Particulars: OD615, 24 h, at 10 µM, active compounds read high. A digest of the protocol:
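System: Engineered DeaD yeast | Buffer or medium: SC raffinose/galactose permissive medium | Incubation: Cells pre-grown 4 h, then 24 h compound exposure, 30 °C humidified | Measured by: Absorbance (optical density) at 615 nm | Read-out: Reduction in yeast growth (OD615)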

Assay [2] can be described thus: Restrictive medium S. cerevisiae growth inhibition, OD615, pilot screen of yeast lifespan reduction project, restrictive growth control (AID 706;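 active = growth inhibition above a set limit, 3 SD over mean compound inhibition, in both replicates, cut at about 43% in these data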;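 note: modified DeaD lifespan yeast strain shifted to restrictive glucose medium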). Particulars: OD615, 48 h, at 10 µM, active compounds read high. A digest of the protocol: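 Material: modified S. cerevisiae; Medium: glucose-based CSMM-D restrictive medium; Compound dosing: one concentration, 10 µM final, 0.25% DMSO; Incubation: 48 h compound exposure at 30 °C; Measured by: OD615.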

The nature of assay [3]: viability gain of MRP-1-high H69AR cells under doxorubicin, pilot screen, MRP-1 activator project, CellTiter-Glo, duplicate (AID 807;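 active = viability increase at or above a cutoff of the median across tested compounds plus 3 SD, cut at about 8.5% in these data, passing the limit was not always enough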;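 note: compound pretreatment 18-22 h then 72 h combined with doxorubicin; 0% = doxorubicin alone and 100% = vehicle without doxorubicin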). Particulars: H69AR viability with doxorubicin, CellTiter-Glo luminescence; at 10 µM; active compounds read high. In general terms: Cellular ATP, detected with luciferase, serves as a proxy for viable cell number.
Assay [4] is described as follows: growth suppression of beta-catenin knockout HCT116, pilot screen, human colon tumor cells (AID 823;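 active = cell viability at or below a set limit in both duplicate runs, the limit being the all-compound median minus 4 SD, cut at about 23% in these data, passing the limit was not always enough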;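 note: 0% = wells killed by 20 µM Hyamine and 100% = untreated DMSO cell wells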). Particulars: CellTiter-Glo, 60 h, at 10 µM, active compounds read low.
Assay [5] in a line: growth suppression of PTEN-deleted HCT116, pilot screen, cell-based, HCT116 clonal line, CellTiter-Glo (AID 824;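 active = viability at or below 27.92% in each of two runs, the all-compound median minus 4 SD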;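 note: 0% = 20 µM Hyamine control and 100% = vehicle cell control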). Particulars: 60 h, at 10 µM, active compounds read low.
Assay [6] can be described thus: inhibitors of the yeast RAM network, pilot screen, dse1pr::URA3 reporter, 5-FOA selection (AID 869;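 active = inhibition over a set limit, the all-compound mean plus 3 SD, in both replicate runs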;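 note: 0% = DMSO wells with no growth and 100% = 10 µM 1-NA-PP1 with full growth; RAM network block rescues cells from 5-FOA so hits raise OD615 growth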). Particulars: S. cerevisiae dse1pr::URA3 5-FOA growth, OD615, 2 d; at 10 µM; active compounds read high; strain carries analog-sensitive mutant Cbk1 kinase.
The nature of assay [7]: RAM signaling pathway blockade in yeast – S. cerevisiae, Pdr1DBD-CYC8 efflux-inhibited sensitized strain, primary screen (AID 1298).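 Note: 0% = DMSO untreated cells without growth and 100% = 10 µM 1-NA-PP1 full growth; higher means more yeast growth rescued from 5-FOA killing.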 Particulars: S. cerevisiae cbk1-as DSE1-URA3 strain, 5-FOA growth OD615, 2 d; at 50 µM; active compounds read high.

Unmarked numbers belong to inactive results. Records with an inconclusive call do not appear. Active and inactive are the calls of the source.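 Rule for the calls, unless noted: active = RAM network inhibition above 8.4% in each of two replicates, 3 SD over the compound average; inconclusive = above 8.4% inhibition in only one replicate; inactive = 8.4% inhibition or less in each replicate.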

Consider `COc1ccc(C2C(C(=O)N3CCN(c4ccc(OC)cc4)CC3)c3ccccc3C(=O)N2C)cc1` (stereo unspecified), for which the figures for the growth inhibition in assay [1] and in assay [2] were 1.52% and -0.315%, respectively. Besides, the viability increase in assay [3] is -0.98%. The viability (commonly a read-out of living cells in per cent, often relative to untreated cells) in assay [4] was 60.6%; in assay [5] it was 61.9%. In addition, in assay [6], the inhibition – broadly, the change of the read-out against control, counted positive when it falls – was 0.215%. For the same compound, the RAM network inhibition in assay [7] was 0.86%.

On to `COc1ccccc1NC(=O)C1=C(C)NC(=O)NC1c1ccc(C)cc1` (stereo unspecified), for which the growth inhibition in assay [1] is -6.15%; in assay [2] it was -13.7%. The viability increase in assay [3] is -1.68%. For the same compound, the viability was 105% in assay [4] and 95.6% in assay [5]. For the same compound, the inhibition in assay [6] was 1.23%. For the same compound, the RAM network inhibition in assay [7] is -1.08%.

`COCCNC(=O)C1c2cc(OC)c(OC)cc2C(=O)N(C)C1c1cccnc1` (stereo unspecified): the growth inhibition was -5.99% in assay [1] and -8.46% in assay [2]. The viability increase in assay [3] was 0.41%. In addition, the viability in assay [4] is 91.3%; in assay [5], 92%. Moreover, the inhibition in assay [6] was -0.34%. For the same compound, in assay [7], the RAM network inhibition was 5.06%.

As for `CSC1=NCCN1C(=O)Cc1ccc(Cl)cc1`, the growth inhibition in assay [1] is 1.21%; in assay [2] it was -7%. The viability increase in assay [3] is 4.4%. The values for the viability in assay [4] and in assay [5] were 108% and 96.7%, respectively. Also, the inhibition in assay [6] is 0.105%. Also, the RAM network inhibition in assay [7] was -0.15%.

On to `Cc1csc2nc(CNS(=O)(=O)c3ccc(-c4ccccc4)cc3)cn12`, for which the growth inhibition was -8.76% in assay [1] and 7% in assay [2]. Besides, in assay [3], the viability increase was -1.09%. Further, the viability in assay [4] is 90.2%; in assay [5], 93.7%. The inhibition in assay [6] was 0.94%. Moreover, the RAM network inhibition in assay [7] is 4.87%.

With `COc1ccccc1C(=O)N(Cc1nc(-c2ccc(Cl)cc2)no1)C(C)C`, the growth inhibition in assay [1] is -17.9%; in assay [2], -20.1%. The viability increase in assay [3] was 1.78%. Besides, the values for the viability in assay [4] and in assay [5] were 69% and 71.3%, respectively. In addition, the inhibition in assay [6] was 0.605%. The RAM network inhibition in assay [7] was 6.95%.

With `O=C(O)c1cc(S(=O)(=O)N2CCCCCC2)c(Cl)cc1Cl`, the growth inhibition in assay [1] is -2.36%; in assay [2] it was -0.81%. Also, the viability increase in assay [3] was -0.57%. The viability in assay [4] is 90.4%; in assay [5] it was 101%. The inhibition in assay [6] was 1.18%. Moreover, in assay [7], the RAM network inhibition is 6.2%.

`COCC(=O)Nc1cc(C)c2c(=O)oc3ccccc3c2n1`: the growth inhibition in assay [1] was 1.37%; in assay [2], 5.79%. The viability increase in assay [3] was -1.64%. For the same compound, the viability in assay [4] was 96%; in assay [5], 94%. Moreover, the inhibition in assay [6] is -0.92%. Also, in assay [7], the RAM network inhibition is 2.67%.

`CCOC(=O)N1CCC(NC(=O)CCc2c(C)nc3c(c(C)nn3-c3ccccc3)c2C)CC1`: the growth inhibition in assay [1] is -8.02%; in assay [2], 0.22%. In assay [3], the viability increase is -1.37%. The viability is 100% in assay [4] and 89.5% in assay [5]. Besides, the inhibition in assay [6] is 2.38%. Further, the RAM network inhibition in assay [7] is 4.08%.

As to `COc1ccc(OC)c(CNC(=O)Cc2c(C(=O)O)[nH]c3ccccc23)c1`, the values for the growth inhibition in assay [1] and in assay [2] were -7.09% and -25%, respectively. In assay [3], the viability increase was -0.54%. In addition, the figures for the viability in assay [4] and in assay [5] were 104% and 101%, respectively. The inhibition in assay [6] was -0.185%. The RAM network inhibition in assay [7] is 5.43%.

In the case of `COc1ccc(NC(=O)C2CCN(S(=O)(=O)c3cccc4cccnc34)CC2)cc1`, the values for the growth inhibition in assay [1] and in assay [2] were -4.51% and 3.15%, respectively. In addition, the viability increase in assay [3] is 1.75%. Also, the figures for the viability in assay [4] and in assay [5] were 102% and 101%, respectively. For the same compound, the inhibition in assay [6] is 2.21%. Besides, the RAM network inhibition in assay [7] is 0.67%.

As to `O=C(Cn1nc(Cc2cccnc2)c2ccccc2c1=O)NCc1ccc2c(c1)OCO2`, the growth inhibition in assay [1] was 1.71%; in assay [2] it was 5.04%. Moreover, in assay [3], the viability increase is -1.57%. Besides, the viability in assay [4] is 97%; in assay [5] it was 94.7%. Further, in assay [6], the inhibition is 0.55%. Further, the RAM network inhibition in assay [7] was -0.05%.

As to `N#Cc1c2n(c3c(-c4ccccc4)ncnc13)CCC2`, the growth inhibition in assay [1] was -12.9%; in assay [2] it was -11.2%. In addition, the viability increase in assay [3] is -2.25%. The viability was 104% in assay [4] and 98.7% in assay [5]. In addition, the inhibition in assay [6] is 2.73%. Further, the RAM network inhibition in assay [7] is 3.93%.

As for `Cn1c(SCC(=O)Nc2ccccc2F)nnc1-c1cccnc1`, the growth inhibition in assay [1] is -5.35%; in assay [2], -5.78%. Moreover, the viability increase in assay [3] was -0.11%. Besides, the viability was 100% in assay [4] and 92.8% in assay [5]. Further, the inhibition in assay [6] was 1.01%. Also, the RAM network inhibition in assay [7] was -1.31%.

On to `COc1ccc(-c2cn3c(C)c(C(=O)N4CCN(c5ccccc5F)CC4)sc3n2)cc1`, for which the growth inhibition in assay [1] was 2.91%; in assay [2] it was -0.695%. Besides, in assay [3], the viability increase was 0.81%. The values for the viability in assay [4] and in assay [5] were 78.9% and 78%, respectively. The inhibition in assay [6] was 2.13%. In addition, the RAM network inhibition in assay [7] was 18.2% (active).

Consider `CC(=O)Oc1c(Cl)c(N2CCOCC2)c(OC(C)=O)c2ccccc12`, for which the growth inhibition was -22.8% in assay [1] and -7.78% in assay [2]. The viability increase in assay [3] was -6.81%. Moreover, the viability in assay [4] is 70.4%; in assay [5] it was 79%. The inhibition in assay [6] was -0.75%. For the same compound, the RAM network inhibition in assay [7] is 2.47%.

For `CC1(C)CC(=O)C=C(NC2CC(C)(C)NC(C)(C)C2)C1`, the figures for the growth inhibition in assay [1] and in assay [2] were -11.6% and -15.2%, respectively. Moreover, the viability increase in assay [3] is -0.93%. Also, the figures for the viability in assay [4] and in assay [5] were 102% and 98.8%, respectively. Moreover, the inhibition in assay [6] was 1.32%. Further, in assay [7], the RAM network inhibition was 3.08%.

With `CCn1nc(C(=O)OCC(=O)c2ccc3c(c2)OCCO3)c2ccccc2c1=O`, the growth inhibition in assay [1] was -8.66%; in assay [2], -8.03%. Further, the viability increase in assay [3] was -3.31%. Also, the values for the viability in assay [4] and in assay [5] were 89.9% and 90.3%, respectively. Besides, the inhibition in assay [6] was 1.78%. For the same compound, the RAM network inhibition in assay [7] was 3.16%.

Values taken from PubChem BioAssay.
